Legend:
Type in all cases: functional
[1] = test system: SW-620; assay: Growth inhibition of human SW620 cells after 48 hrs by sulforhodamine B assay; settings: SW-620, 48 h
In short: (§1)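 Run in the NCI 60-human-tumour-cell-line panel, tested over a 5-log dose range. Dose–response curves gave three values per cell line, each as a log10 molar concentration: GI50 (50% inhibition of net cell growth), TGI (total inhibition of net growth) and LC50 (50% net cell death). The mean graph midpoint is the arithmetic mean over all lines, with insensitive lines entered at the highest concentration tested.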

[2] = test system: MCF7; assay: Anticancer activity against human MCF7 cells assessed as cell growth at 100 uM after 48 hrs by sulforhodamine B assay; settings: MCF7, 48 h, read-out: Activity
[3] = test system: NCI/ADR-RES; assay: Growth inhibition of human NCI/ADR-RES cells after 48 hrs by sulforhodamine B assay
In short: (§2)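 NCI 60-human-tumor-cell-line panel, with compounds tested over a 5-log dose range. Values are taken from dose-response curves as log10 molar concentrations: GI50 is 50% net growth inhibition, TGI is total growth inhibition, and LC50 is 50% net cell death.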

[4] = test system: UO-31; assay: Growth inhibition of human UO31 cells after 48 hrs by sulforhodamine B assay; settings: UO-31, 48 h; in short: as §1
[5] = test system: SNB-19; assay: Growth inhibition of human SNB19 cells after 48 hrs by sulforhodamine B assay; settings: SNB-19, 48 h; in short: as §1
[6] = test system: SF-268; assay: Anticancer activity against human SF268 cells assessed as cell growth at 100 uM after 48 hrs by sulforhodamine B assay; settings: SF-268, 48 h, read-out: Activity
[7] = test system: OVCAR-3; assay: Growth inhibition of human OVCAR-3 cells after 48 hrs by sulforhodamine B assay; settings: OVCAR-3, 48 h; in short: as §2
[8] = test system: MDA-MB-435; assay: Growth inhibition of human MDA-MB-435 cells after 48 hrs by sulforhodamine B assay; settings: MDA-MB-435, 48 h; in short: as §2
[9] = test system: M14; assay: Growth inhibition of human M14 cells after 48 hrs by sulforhodamine B assay; settings: M14, 48 h; in short: as §2
[10] = test system: MCF7; assay: Growth inhibition of human MCF7 cells after 48 hrs by sulforhodamine B assay; settings: MCF7, 48 h; in short: as §2
[11] = test system: NCI-H322M; assay: Growth inhibition of human NCI-H322M cells after 48 hrs by sulforhodamine B assay; in short: as §2
[12] = Growth inhibition of human […] cells after 48 hrs by sulforhodamine B assay; in short: as §2
[13] = test system: SF-268; assay: Growth inhibition of human SF268 cells after 48 hrs by sulforhodamine B assay; settings: SF-268, 48 h; in short: as §2
[14] = test system: CAKI-1; assay: Growth inhibition of human Caki1 cells after 48 hrs by sulforhodamine B assay; settings: CAKI-1, 48 h; in short: as §2
[15] = test system: SK-MEL-28; assay: Growth inhibition of human SK-MEL-28 cells after 48 hrs by sulforhodamine B assay; settings: SK-MEL-28, 48 h; in short: as §2
[16] = test system: OVCAR-8; assay: Growth inhibition of human OVCAR8 cells after 48 hrs by sulforhodamine B assay; settings: OVCAR-8, 48 h; in short: as §2
[17] = test system: UACC-62; assay: Growth inhibition of human UACC62 cells after 48 hrs by sulforhodamine B assay; settings: UACC-62, 48 h; in short: as §1
[18] = test system: NCI-H460; assay: Anticancer activity against human NCI-H460 cells assessed as cell growth at 100 uM after 48 hrs by sulforhodamine B assay; settings: NCI-H460, 48 h, read-out: Activity
[19] = test system: PC-3; assay: Growth inhibition of human PC3 cells after 48 hrs by sulforhodamine B assay; settings: PC-3, 48 h; in short: as §2
[20] = test system: LOX IMVI; assay: Growth inhibition of human LOXIMVI cells after 48 hrs by sulforhodamine B assay; in short: as §2
[21] = test system: 786-0; assay: Growth inhibition of human 786-0 cells after 48 hrs by sulforhodamine B assay; settings: 786-0, 48 h; in short: as §2
[22] = test system: K562; assay: Growth inhibition of human K562 cells after 48 hrs by sulforhodamine B assay; settings: K562, 48 h; in short: as §2
[23] = test system: OVCAR-4; assay: Growth inhibition of human OVCAR4 cells after 48 hrs by sulforhodamine B assay; settings: OVCAR-4, 48 h; in short: as §2
[24] = Growth inhibition of human Hs 578T cells after 48 hrs by sulforhodamine B assay; in short: as §2
[25] = test system: IGROV-1; assay: Growth inhibition of human IGROV1 cells after 48 hrs by sulforhodamine B assay; settings: IGROV-1, 48 h; in short: as §2
[26] = test system: U-251; assay: Growth inhibition of human U251 cells after 48 hrs by sulforhodamine B assay; settings: U-251, 48 h; in short: as §1
[27] = test system: HL-60(TB); assay: Growth inhibition of human HL-60(TB) cells after 48 hrs by sulforhodamine B assay; settings: HL-60, 48 h
In short: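 Tested only on compounds active in a three-line prescreen, in the NCI 60-human-tumour-cell-line panel over a 5-log dose range. Values come from dose–response curves as log10 molar GI50, the concentration inhibiting 50% net cell growth. Log10 TGI (total growth inhibition) and log10 LC50 (50% net cell death) were derived too. Mean graph midpoints include insensitive lines at the highest concentration tested.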

[28] = test system: NCI-H522; assay: Growth inhibition of human NCI-H522 cells after 48 hrs by sulforhodamine B assay; settings: NCI-H522, 48 h; in short: as §2
[29] = test system: HOP-62; assay: Growth inhibition of human HOP62 cells after 48 hrs by sulforhodamine B assay; settings: HOP-62, 48 h; in short: as §2
[30] = read-out: pLC50 (the source's name) (converted)

COc1ccc(Oc2nc3cc(N)cc(N)c3nc2-c2ccccc2)cc1
GI50 [1]: 89.1 µM
CC50 [1, 30]: > 100 µM
TGI ([1]; read-out: pTGI (converted)): > 100 µM
growth at 100 µM [2]: -89%
GI50 [3]: 60.3 µM
CC50 [3, 30]: > 100 µM
TGI ([3]; read-out: pTGI (converted)): > 100 µM
GI50 [4]: 28.2 µM
CC50 [4, 30]: > 100 µM
TGI ([4]; read-out: pTGI (converted)): > 100 µM
GI50 [5]: 64.6 µM
LC50 [5]: > 100 µM
TGI ([5]; read-out: pTGI (converted)): > 100 µM
growth at 100 µM [6]: -56%
GI50 [7]: 14.8 µM
CC50 [7, 30]: > 100 µM
TGI ([7]; read-out: pTGI (converted)): 72.4 µM
GI50 [8]: 40.7 µM
CC50 [8, 30]: > 100 µM
TGI ([8]; read-out: pTGI (converted)): > 100 µM
GI50 [9]: > 100 µM
CC50 [9, 30]: > 100 µM
TGI ([9]; read-out: pTGI (converted)): > 100 µM
GI50 [10]: 47.9 µM
CC50 [10, 30]: > 100 µM
TGI ([10]; read-out: pTGI (converted)): > 100 µM
GI50 [11]: > 100 µM
LC50 [11]: > 100 µM
TGI ([11]; read-out: pTGI (converted)): > 100 µM
GI50 [12]: 10.5 µM
LC50 [12]: > 100 µM
TGI ([12]; read-out: pTGI (converted)): 70.8 µM
GI50 [13]: 20.9 µM
LC50 [13]: > 100 µM
TGI ([13]; read-out: pTGI (converted)): > 100 µM
GI50 [14]: 79.4 µM
CC50 [14, 30]: > 100 µM
TGI ([14]; read-out: pTGI (converted)): > 100 µM
GI50 [15]: 19.5 µM
CC50 [15, 30]: > 100 µM
TGI ([15]; read-out: pTGI (converted)): 49 µM
GI50 [16]: 32.4 µM
CC50 [16, 30]: > 100 µM
TGI ([16]; read-out: pTGI (converted)): > 100 µM
GI50 [17]: 63.1 µM
CC50 [17, 30]: > 100 µM
TGI ([17]; read-out: pTGI (converted)): > 100 µM
growth at 100 µM [18]: -48%
GI50 [19]: 15.1 µM
CC50 [19, 30]: > 100 µM
TGI ([19]; read-out: pTGI (converted)): > 100 µM
GI50 [20]: 34.7 µM
LC50 [20]: > 100 µM
TGI ([20]; read-out: pTGI (converted)): > 100 µM
GI50 [21]: 24.5 µM
CC50 [21, 30]: > 100 µM
TGI ([21]; read-out: pTGI (converted)): > 100 µM
GI50 [22]: 26.3 µM
LC50 [22]: > 100 µM
TGI ([22]; read-out: pTGI (converted)): > 100 µM
GI50 [23]: 3.72 µM
CC50 [23, 30]: > 100 µM
TGI ([23]; read-out: pTGI (converted)): 24.5 µM
GI50 [24]: 24.5 µM
CC50 [24, 30]: > 100 µM
TGI ([24]; read-out: pTGI (converted)): > 100 µM
GI50 [25]: 25.1 µM
CC50 [25, 30]: > 100 µM
TGI ([25]; read-out: pTGI (converted)): > 100 µM
GI50 [26]: 26.3 µM
LC50 (50% net cell kill) [26]: > 100 µM
TGI ([26]; read-out: pTGI (converted)): > 100 µM
GI50 [27]: 15.5 µM
LC50 [27]: > 100 µM
TGI ([27]; read-out: pTGI (converted)): > 100 µM
GI50 [28]: 31.6 µM
LC50 [28]: > 100 µM
TGI ([28]; read-out: pTGI (converted)): > 100 µM
GI50 [29]: 19.5 µM
LC50 [29]: 87.1 µM
TGI ([29]; read-out: pTGI (converted)): 40.7 µM

Reference: ChEMBL document CHEMBL1137710, “Synthesis and in vitro antitumor activity of new quinoxaline derivatives” (2009)
